Data on ten molecules can be found in ChEMBL document CHEMBL1177765, “Synthesis and biological evaluation of new cytotoxic azanaphthoquinone pyrrolo-annelated derivatives” (Bioorg Med Chem Lett, 2010).

Broadly, the EC50 is the concentration at which the effect is half-maximal. Usually inhibition stands for how much of the control response was suppressed.

Structures are written as SMILES. Converted amounts (≈) assume the structure as drawn. The source made the active and inactive calls. The rule behind the calls is not given here. Where only a bound is given, the exact number is not on record here.

The test system of one assay is Nucleic Acid. As to the kind of experiment: Binding affinity to DNA at 125 uM. The assay is classed as nucleic-acid assay. The essentials: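 UV-absorbance DNA intercalation assay. Stocks up to 5 mM were made in 5% (v:v) DMSO or methanol, then diluted stepwise in pH 7 buffer (5 mM NaH2PO4, 5 mM Na2HPO4, 70 mM NaCl) to give absorbance maximum about 1–2. Spectra were read from 350 to 600 nm with or without 2 mg/ml calf thymus DNA. Acridine orange was the reference.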

Assay [1] can be described thus: Cytotoxicity against human RKOp27IND cells after 48 hrs by XTT assay. The class given is functional, cell-based.
Assay [2] can be described thus: Cell cycle arrest in human RKOp27 cells assessed as accumulation at G2/M phase. The assay is classed as functional, cell-based.
The subject of assay [3] is SF-268. Description: Cytotoxicity against human SF268 cells after 48 hrs by XTT assay. The assay is classed as functional, cell-based. The settings on record: SF-268, 48 h. The procedure, abridged:
(§1)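 XTT assay of cell proliferation after 48 h exposure. EC50 is the concentration giving 50% inhibition, fitted by nonlinear regression to data from at least two independent assays.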

Assay [4] in a line: Cytotoxicity against human KB/HeLa cells after 48 hrs by XTT assay. The class given is functional, cell-based. The procedure, abridged: as §1
(Tetrazolium assays rely on reduction of a dye to a coloured formazan, in cell work by metabolically active cells.)

The test system of assay [5] is NCI-H460. Description: Cytotoxicity against human NCI-H460 cells after 48 hrs by XTT assay. Particulars: NCI-H460, 48 h. The class given is functional, cell-based. The essentials: as §1
For assay [6], the system named is SK-OV-3. Description: Cytotoxicity against human SKOV3 cells after 48 hrs by XTT assay. The assay is classed as functional, cell-based. The settings on record: SK-OV-3, 48 h. The essentials:
as §1

The nature of assay [7]: Cell cycle arrest in human RKOp27IND cells assessed as accumulation at G2/M phase. The assay is classed as functional, cell-based.
The nature of assay [8]: Cytotoxicity against human RKOp27 cells after 48 hrs by XTT assay. The assay is classed as functional, cell-based. Particulars: RKOp27, 48 h. The essentials:
as §1

In assay [9] the test system is SK-OV-3. Description: Cytotoxicity against human SKOV3 cells at 3.16 ug/mL after 48 hrs by XTT assay. The class given is functional. The settings on record: SK-OV-3, 48 h.
Assay [10] can be described thus: Cytotoxicity against human RKOp27IND cells at 3.16 ug/mL after 48 hrs by XTT assay. The class given is functional.
Assay [11] deals with NCI-H460. As to the kind of experiment: Cytotoxicity against human NCI-H460 cells at 3.16 ug/mL after 48 hrs by XTT assay. The assay is classed as functional. Particulars: NCI-H460, 48 h.
Assay [12] relates to SF-268. As to the kind of experiment: Cytotoxicity against human SF268 cells at 3.16 ug/mL after 48 hrs by XTT assay. The settings on record: SF-268, 48 h. The assay is classed as functional.
The nature of assay [13]: Cytotoxicity against human RKOp27 cells at 3.16 ug/mL after 48 hrs by XTT assay. The class given is functional. The settings on record: RKOp27, 48 h.
The nature of assay [14]: Cytotoxicity against human KB/HeLa cells at 3.16 ug/mL after 48 hrs by XTT assay. The assay is classed as functional.

In the case of `CN(C)CCn1ccc2c1C(=O)c1cncnc1C2=O`, the result (in the assay with Nucleic Acid; in assay [2]; in assay [7]) was inactive. Moreover, the EC50 in assay [1] worked out at 0.377 µg/mL (≈ 1.39 µM); in the assay on SF-268 [3] it was 0.107 µg/mL (≈ 0.396 µM); in assay [4], 0.173 µg/mL (≈ 0.64 µM); in the assay on NCI-H460 [5], 0.082 µg/mL (≈ 0.303 µM); with SK-OV-3 [6], 0.239 µg/mL (≈ 0.884 µM); in assay [8] it was 0.173 µg/mL (≈ 0.64 µM).

Regarding `CN(C)CCn1ccc2c1C(=O)c1nccnc1C2=O`, the EC50 in [1] is 2.97 µg/mL (≈ 11 µM); in the assay with SF-268 [3] it was 2.7 µg/mL (≈ 9.99 µM); in assay [4], 1.37 µg/mL (≈ 5.06 µM); in the assay on NCI-H460 [5], 1.12 µg/mL (≈ 4.15 µM); in the assay on SK-OV-3 [6] it was 3 µg/mL (≈ 11.1 µM); in [8] it was 1.19 µg/mL (≈ 4.42 µM).

Consider `CN(C)CCn1ccc2c1C(=O)c1ncccc1C2=O`, for which the inhibition at 3.16 µg/mL (in the assay with SK-OV-3 [9]; in assay [10]; in the assay on NCI-H460 [11]; in the assay on SF-268 [12]; in assay [13]; in assay [14]) was less than 50% throughout.

Consider `CN(C)CCn1ccc2c1C(=O)c1cccnc1C2=O`, for which the inhibition at 3.16 µg/mL (in the assay with SK-OV-3 [9]; in [10]; with NCI-H460 [11]; with SF-268 [12]; in assay [13]; in assay [14]) was less than 50% each time.

In the case of `CN(C)CCCn1ccc2c1C(=O)c1ccncc1C2=O`, the EC50 (in assay [1]; in the assay on SF-268 [3]; in assay [4]; in the assay on NCI-H460 [5]; in the assay on SK-OV-3 [6]; in assay [8]) was 3 µg/mL (≈ 10.6 µM) throughout.

For `CN(C)CCCn1ccc2c1C(=O)c1nccnc1C2=O`, the inhibition at 3.16 µg/mL (in the assay with SK-OV-3 [9]; in assay [10]; in the assay with NCI-H460 [11]; in the assay with SF-268 [12]; in [13]; in assay [14]) was less than 50% in each case.

`CN(C)CCCn1ccc2c1C(=O)c1cncnc1C2=O`: the concentration for a half-maximal effect (EC50) in [1] is 0.44 µg/mL (≈ 1.55 µM); in the assay on SF-268 [3], 0.198 µg/mL (≈ 0.696 µM); in [4], 0.28 µg/mL (≈ 0.985 µM); in the assay with NCI-H460 [5], 0.177 µg/mL (≈ 0.623 µM); in the assay with SK-OV-3 [6], 0.452 µg/mL (≈ 1.59 µM); in [8] it was 0.246 µg/mL (≈ 0.865 µM).

Take `CN(C)CCCn1ccc2c1C(=O)c1cccnc1C2=O`: the inhibition at 3.16 µg/mL (in the assay on SK-OV-3 [9]; in assay [10]; with NCI-H460 [11]; in the assay on SF-268 [12]; in assay [13]; in assay [14]) was less than 50% throughout.

Regarding `CN(C)CCCn1ccc2c1C(=O)c1ncccc1C2=O`, the inhibition at 3.16 µg/mL (in the assay on SK-OV-3 [9]; in assay [10]; in the assay on NCI-H460 [11]; in the assay on SF-268 [12]; in assay [13]; in [14]) was less than 50% throughout.

Regarding `CN(C)CCn1ccc2c1C(=O)c1ccncc1C2=O`, the EC50 (in [1]; in the assay on SF-268 [3]; in assay [4]; in the assay with NCI-H460 [5]; with SK-OV-3 [6]; in assay [8]) was 3 µg/mL (≈ 11.1 µM) each time.
